In PubChem BioAssay:
Calls of active or inactive are those of the source.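 Rule for the calls, unless noted: active = viability at or under a set limit in both replicates, limit being median viability minus 3 SD (cut at about 48% in these data, passing the limit was not always enough); inconclusive = at or under the limit in just one replicate; inactive = at or above the limit in both replicates.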

Experiments:
[1] = Her2 expression decrease, cell viability multiplex – SKBR3 breast tumor cells, AlphaScreen, ATP viability, primary screen (AID 461;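 active = Her2 level under about 52% in both replicate screens, with viability over 70% of control, limit read from the data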;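 for Her2 level: lower value means less Her2 protein in the cells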;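 for viability: percent of carrier control wells set as 100% viability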); conditions: SKBR3 Her2 protein level, 18-24 h, measured here: SKBR3 viability, ATP luminescence, at 10 µM
[2] = target: Receptor tyrosine-protein kinase erbB-2 (Homo sapiens) (UniProt P04626); experiment: as above; conditions: 18-24 h, at 10 µM, stronger effect = lower value
Sequence of Receptor tyrosine-protein kinase erbB-2 (Homo sapiens) (P04626 whole entry, looked up): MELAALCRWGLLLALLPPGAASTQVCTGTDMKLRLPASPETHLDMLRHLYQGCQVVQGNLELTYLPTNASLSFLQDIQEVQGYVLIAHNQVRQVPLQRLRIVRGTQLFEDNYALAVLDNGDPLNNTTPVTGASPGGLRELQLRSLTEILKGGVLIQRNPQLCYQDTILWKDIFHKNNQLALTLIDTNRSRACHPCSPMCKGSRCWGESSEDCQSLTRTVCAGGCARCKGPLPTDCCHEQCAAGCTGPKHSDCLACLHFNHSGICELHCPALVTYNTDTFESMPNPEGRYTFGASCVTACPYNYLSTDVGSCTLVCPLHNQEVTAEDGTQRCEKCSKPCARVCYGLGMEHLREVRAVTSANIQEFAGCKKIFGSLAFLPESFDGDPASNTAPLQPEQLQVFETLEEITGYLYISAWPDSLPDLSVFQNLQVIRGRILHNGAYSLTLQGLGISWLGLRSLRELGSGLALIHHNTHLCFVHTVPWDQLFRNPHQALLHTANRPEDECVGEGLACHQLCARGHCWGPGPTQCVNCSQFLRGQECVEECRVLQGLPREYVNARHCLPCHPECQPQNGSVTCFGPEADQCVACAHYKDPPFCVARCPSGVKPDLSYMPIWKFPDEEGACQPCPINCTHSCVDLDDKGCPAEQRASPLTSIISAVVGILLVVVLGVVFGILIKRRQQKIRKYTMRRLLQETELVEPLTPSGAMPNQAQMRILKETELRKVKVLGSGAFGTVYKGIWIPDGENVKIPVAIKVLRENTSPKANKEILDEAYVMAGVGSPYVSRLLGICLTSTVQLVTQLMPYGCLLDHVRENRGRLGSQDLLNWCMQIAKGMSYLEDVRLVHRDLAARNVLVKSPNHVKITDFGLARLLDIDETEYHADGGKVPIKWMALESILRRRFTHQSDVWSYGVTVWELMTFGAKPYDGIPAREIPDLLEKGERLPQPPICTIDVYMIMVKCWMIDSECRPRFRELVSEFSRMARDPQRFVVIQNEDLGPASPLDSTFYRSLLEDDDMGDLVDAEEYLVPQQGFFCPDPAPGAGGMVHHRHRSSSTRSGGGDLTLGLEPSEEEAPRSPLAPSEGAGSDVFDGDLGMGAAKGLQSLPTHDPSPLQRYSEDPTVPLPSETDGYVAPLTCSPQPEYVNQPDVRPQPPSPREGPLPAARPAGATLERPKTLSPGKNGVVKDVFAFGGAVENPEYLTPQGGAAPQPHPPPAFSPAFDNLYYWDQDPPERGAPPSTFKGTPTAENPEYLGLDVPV

[3] = reduced viability of SK-BR-3 breast cancer cells – cell-based, 24 h, human, pilot screen (AID 572;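 active = viability at or below 10% of carrier control in both of two separate runs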;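 note: compound exposure lasted between 18 and 24 h rather than exactly 24 h; 100% = carrier-treated control wells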); conditions: SK-BR-3 viability, CellTiter-Glo luminescence, at 10 µM, stronger effect = lower value
[4] = HUVEC growth inhibition – cell-based, human, primary screen (AID 575;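 active = viability at or below 30% in both replicate assays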;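 note: 100% = median of untreated cell wells with 0.1% DMSO on each plate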); conditions: HUVEC proliferation, CellTiter-Glo luminescence, 72 h; at 10 µM; stronger effect = lower value
Method in brief: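 Test system: primary human umbilical vein endothelial cells. Quantity: 1250 cells/well. Compound: single 10 µM dose, 0.1% DMSO, from 5x medium stock. Timing: 72 h treatment at 37 °C. Detection: ATP-based CellTiter-Glo luminescent read. Benchmarks: vehicle and MePR control wells. Format: 384-well plates coated with collagen.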

[5] = H69AR cell proliferation blockers – human, duplicate replicates, primary screen (AID 580); conditions: H69AR lung tumor cells viability, ATP luminescence, 72 h; at 10 µM; stronger effect = lower value;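 note: 100% = mean luminescence of untreated wells and 0% = no signal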
[6] = MRP1 drug-resistance reversers in H69AR cells – cell-based, doxorubicin co-treatment, pilot screen (AID 601;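 active = viability loss from added drug above about 55%, and viability with drug at most 40%, in both replicates, limit read from the data, passing the limit was not always enough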); conditions: CellTiter-Glo, 72 h, at 10 µM; for differential viability (reversal): stronger effect = higher value
[7] = yeast transport mutant growth inhibition pilot in 384-well plates, post-Golgi transport modulator project (AID 636; in the data active = inhibition above about 31%); conditions: absorbance 615 nm, about 18 h, stronger effect = higher value
[8] = growth suppression of yeast trafficking mutant, preliminary HTS, modulators of trafficking downstream of Golgi apparatus project, 1536-format plate, OD 615 nm (AID 637; in the data active = inhibition above about 30%); conditions: yeast transport mutant growth, absorbance 615 nm, 18 h; stronger effect = higher value
[9] = H69AR cells + 2 uM doxorubicin, measured here: viability with 2 uM doxorubicin, stronger effect = lower value
[10] = H69AR cells, compound alone cytotoxicity

Compound | viability [1] | Her2 level [2] | viability [3] | viability [4] | viability [5] | differential viability (reversal) ([6]; H69AR cells + 2 uM doxorubicin) | viability [6, 9] | viability [6, 10] | inhibition [7] | inhibition [8]
OC(CCN1CCOCC1)(c1ccc(Cl)cc1)C1CCCCC1 (stereo not given) | 82.5% | 102% (inactive) | 82.5% (inactive) | 99.6% (inactive) | 82% (inactive) | -3.7% (inactive) | 85.7% | 82% | -0.4% (inactive) | 21.5% (inactive)
CC1(C)Cc2noc(N)c2C(C)(C)N1OC(=O)c1ccco1 | 118% | 82.5% (inactive) | 118% (inactive) | 93.1% (inactive) | 94.5% (inactive) | 2.83% (inactive) | 91.7% | 94.5% | -3.55% (inactive) | 3.81% (inactive)
Cc1c(C(=O)O)oc2ccc(S(=O)(=O)NCCC3=CCCCC3)cc12 | 100% | 98.5% (inactive) | 100% (inactive) | 95.9% (inactive) | 101% (inactive) | 6.48% (inactive) | 94.3% | 101% | -3.16% (inactive) | -9.52% (inactive)
COc1ccccc1C(=O)Nc1ccc(S(=O)(=O)N2CCOCC2)cc1 | 104% | 104% (inactive) | 104% (inactive) | 92.9% (inactive) | 93.2% (inactive) | -0.52% (inactive) | 93.7% | 93.2% | -2.89% (inactive) | 4.59% (inactive)
Cc1cc(NS(=O)(=O)c2ccccc2)n(-c2ccccc2)n1 | 106% | 95.5% (inactive) | 106% (inactive) | 85.2% (inactive) | 96.2% (inactive) | -2.34% (inactive) | 98.6% | 96.2% | -4.13% (inactive) | 2.1% (inactive)
O=C(Nc1cccc(C(F)(F)F)c1)c1ccco1 | 129% | 79.5% (inactive) | 129% (inactive) | 95.9% (inactive) | 103% (inactive) | 19.4% (inactive) | 84% | 103% | -5.33% (inactive) | 8.52% (inactive)
CCn1c(=O)c(C(=O)NCc2ccc(OC)cc2)c(O)c2ccccc21 | 86.5% | 89.5% (inactive) | 86.5% (inactive) | 46.7% (inactive) | 73.2% (inactive) | -13.4% (inactive) | 86.7% | 73.2% | -3.46% (inactive) | -8.5% (inactive)
OCCn1c(-c2ccc3c(c2)OCO3)csc1=Nc1ccccc1 | 97% | 71.5% (inactive) | 97% (inactive) | 51.4% (inactive) | 88.7% (inactive) | -2.46% (inactive) | 91.2% | 88.7% | -4.4% (inactive) | 5.9% (inactive)
[O-][n+]1c2ccc3nonc3c2nn1-c1ccccc1Cl | 136% | 124% (inactive) | 136% (inactive) | 89.3% (inactive) | 95.1% (inactive) | 16.1% (inactive) | 79% | 95.1% | -0.4% (inactive) | -6.45% (inactive)
Cn1c(=N)n(CC(=O)O)c2ccccc21 | 108% | 100% (inactive) | 108% (inactive) | 91.5% (inactive) | 96.2% (inactive) | 6.81% (inactive) | 89.4% | 96.2% | -5.97% (inactive) | -5.4% (inactive)
COc1ccc(N(CC(=O)NCCSC(C)(C)C)S(C)(=O)=O)c(OC)c1 | 91% | 97.5% (inactive) | 91% (inactive) | 106% (inactive) | 92.8% (inactive) | -8.27% (inactive) | 101% | 92.8% | 1.04% (inactive) | 2.62% (inactive)
Cc1ccc2c(c1)NC(=O)C(CC(=O)NC1CCCCC1C)O2 (stereo not given) | 110% | 86.5% (inactive) | 110% (inactive) | 103% (inactive) | 97.1% (inactive) | -3.58% (inactive) | 101% | 97.1% | -2.53% (inactive) | -1.15% (inactive)
COC(=O)c1ccc(COc2ncnc3c(Cl)cc(Cl)cc23)o1 | 102% | 100% (inactive) | 102% (inactive) | 95.4% (inactive) | 85.9% (inactive) | 18.5% (inactive) | 67.4% | 85.9% | -8.16% (inactive) | -2.73% (inactive)
CC1=C(C)C(=O)NC(Nc2nc(C)c3cc(C)cc(C)c3n2)N1 (stereo not given) | 120% | 79.5% (inactive) | 120% (inactive) | 10.6% (active) | 17.2% (active) | 6.29% (inactive) | 10.9% | 17.2% | -3.59% (inactive) | -3% (inactive)
N#CC(C(=O)c1ccco1)c1ccccn1 (stereo not given) | 106% | 81% (inactive) | 106% (inactive) | 98.1% (inactive) | 86.1% (inactive) | 4.21% (inactive) | 81.9% | 86.1% | -7.37% (inactive) | 0.67% (inactive)
Cc1nnc(NC(=O)Nc2cccc(Cl)c2)s1 | 86% | 89.5% (inactive) | 86% (inactive) | 76.8% (inactive) | 63% (inactive) | -21% (inactive) | 84.1% | 63% | -6.18% (inactive) | -4.03% (inactive)
C=CCn1c(CC#N)nnc1N1CCOCC1 | 90.5% | 88% (inactive) | 90.5% (inactive) | 100% (inactive) | 109% (inactive) | 19.4% (inactive) | 89.5% | 109% | -0.68% (inactive) | -2.22% (inactive)
COC(C)(C)c1cc(C(C)(C)C)nc(N)n1 | 107% | 109% (inactive) | 107% (inactive) | 86.2% (inactive) | 89.9% (inactive) | -1.34% (inactive) | 91.2% | 89.9% | -2.08% (inactive) | -4.75% (inactive)
Cc1nc(CCNC(=O)c2ccccc2)cs1 | 92.5% | 95% (inactive) | 92.5% (inactive) | 106% (inactive) | 98.5% (inactive) | 7.85% (inactive) | 90.6% | 98.5% | 0.27% (inactive) | 4.03% (inactive)
O=C(NCC1CCCO1)C1CCN(c2ccc(S(=O)(=O)N3CCCC3)cc2)CC1 (stereo not given) | 115% | 112% (inactive) | 115% (inactive) | 99.2% (inactive) | 80% (inactive) | -6.02% (inactive) | 86% | 80% | -5.45% (inactive) | -1.5% (inactive)
CC1CCN(C(=O)CCNS(=O)(=O)c2ccccc2)CC1 | 110% | 118% (inactive) | 110% (inactive) | 96.7% (inactive) | 92.8% (inactive) | 0.83% (inactive) | 92% | 92.8% | -3.9% (inactive) | -2.06% (inactive)
Cn1c(=O)c2c(nc(SCc3nn[nH]n3)n2Cc2ccccc2F)n(C)c1=O | 97.5% | 97% (inactive) | 97.5% (inactive) | 94.4% (inactive) | 90.9% (inactive) | -2.83% (inactive) | 93.7% | 90.9% | -0.13% (inactive) | 1.27% (inactive)
O=C(Nc1ccc2c(c1)OCCO2)C1CCCN1S(=O)(=O)c1cccc2cccnc12 (stereo not given) | 92% | 100% (inactive) | 92% (inactive) | 100% (inactive) | 96.8% (inactive) | 14.4% (inactive) | 82.3% | 96.8% | -1.33% (inactive) | -0.98% (inactive)
CCc1nn2c(N3CCOCC3)cc(C)nc2c1-c1ccc(F)cc1 | 92% | 84% (inactive) | 92% (inactive) | 86.2% (inactive) | 93.4% (inactive) | 31.5% (inactive) | 62% | 93.4% | -6.16% (inactive) | 1.75% (inactive)
O=C(c1ccc2c(c1)c(=O)oc1ccccc12)N1CCCCC1 | 109% | 86% (inactive) | 109% (inactive) | 98.6% (inactive) | 101% (inactive) | 14.1% (inactive) | 87.3% | 101% | -2.11% (inactive) | 3.17% (inactive)
Cn1cccc1C1NC(=O)c2c(sc3c2CCC(C(C)(C)C)C3)N1 (stereo not given) | 110% | 77.5% (inactive) | 110% (inactive) | 125% (inactive) | 90.4% (inactive) | -11% (inactive) | 101% | 90.4% | -9.86% (inactive) | 1.67% (inactive)
O=C1NC(c2cccs2)Nc2ccccc21 (stereo not given) | 107% | 86.5% (inactive) | 107% (inactive) | 111% (inactive) | 86.7% (inactive) | -4.77% (inactive) | 91.4% | 86.7% | -8.03% (inactive) | -9.52% (inactive)
CCSc1nnc(NC(=O)CSc2nnc(Cc3cccn3C)n2-c2ccc(C)cc2)s1 | 95.5% | 108% (inactive) | 95.5% (inactive) | 78.4% (inactive) | 88.8% (inactive) | -7.38% (inactive) | 96.1% | 88.8% | -1.56% (inactive) | -5.24% (inactive)
